Converted amounts (≈) assume the structure as drawn.

The subject of series [1] is Streptococcus pneumoniae. The experiment in a line: Antibacterial activity against penicillin-susceptible Streptococcus pneumoniae P-52181.
Series [2] can be described thus: AUC in leukopenic mouse with renal failure at 25 mg/kg, sc. Particulars: plasma. Set-up: dose 25 mg/kg, route subcutaneous. It counts as ADME, organism-based. The gist of the method:
(§1)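 Uninfected female Swiss mice (6-7 weeks) made leukopenic with cyclophosphamide (150 mg/kg i.p. […] from 4 days pre-challenge) and given uranyl nitrate 6 mg/kg i.p. once, 4 days earlier. […] AUC0-24 by trapezoid method from one-compartment fit.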

The nature of series [3]: Cmax in leukopenic mouse with renal failure at 7 mg/kg, sc after 0.5 hrs. It counts as ADME, organism-based. Set-up: dose 7 mg/kg, route subcutaneous. Conditions: in vivo.
Series [4] has as its system Mus musculus. Put plainly: T>MIC in leukopenic mouse with renal failure at 25 mg/kg, sc. It counts as ADME, organism-based. Set-up: dose 25 mg/kg, route subcutaneous. Particulars: in vivo.
The nature of series [5]: Half life in leukopenic mouse with renal failure at 7 mg/kg, sc. It counts as ADME, organism-based. On the set-up: dose 7 mg/kg, route subcutaneous. Conditions: in vivo. The gist of the method:
(§2)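 Terminal t1/2 = ln 2/kel, kel from least-squares slope of linear portions of log concentration-time curve; data fitted to one-compartment open model, zero-order absorption, first-order elimination.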

Series [6] can be described thus: AUC in human at 1 g, po. Particulars: plasma. It is filed as ADME, organism-based.
The nature of series [7]: Cmax in leukopenic mouse with renal failure at 15 mg/kg, sc after 0.5 hrs. Particulars: in vivo. It counts as ADME, organism-based. On the set-up: dose 15 mg/kg, route subcutaneous.
The subject of series [8] is Mus musculus. The experiment in a line: Effect on survival of Swiss mouse infected with penicillin-resistant Streptococcus pneumoniae P-54988 at 15 mg/kg, sc. It is filed as functional. Particulars: route subcutaneous. The gist of the method: (§3)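 Female Swiss albino mice, 6-7 weeks old, made leukopenic with cyclophosphamide 150 mg/kg ip daily ×3 from 4 days before challenge. Renal failure from one uranyl nitrate 6 mg/kg ip dose 4 days before challenge. Intratracheal inoculum of ~10^7 log-phase CFU under pentobarbital. […] 12-15 mice/group; deaths recorded daily for 10 days; Mantel-Haenszel comparison.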

Series [9] can be described thus: Half life in leukopenic mouse with renal failure at 15 mg/kg, sc. It is filed as ADME, organism-based. Conditions: in vivo. Set-up: dose 15 mg/kg, route subcutaneous. The gist of the method:
as §2

The subject of series [10] is Mus musculus. Put plainly: Effect on survival of Swiss mouse infected with penicillin-resistant Streptococcus pneumoniae P-15986 at 15 mg/kg, sc. Conditions: route subcutaneous. It counts as functional. The essentials: as §3
The test system of series [11] is Mus musculus. The experiment in a line: Effect on survival of Swiss mouse infected with penicillin-susceptible Streptococcus pneumoniae P-52181 at 15 mg/kg, sc.
The nature of series [12]: Cmax in leukopenic mouse with renal failure at 25 mg/kg, sc after 0.5 hrs. It counts as ADME, organism-based. Particulars: in vivo. Set-up: dose 25 mg/kg, route subcutaneous.
The test system of series [13] is Mus musculus. Put plainly: T>MIC in leukopenic mouse with renal failure at 7 mg/kg, sc. Set-up: dose 7 mg/kg, route subcutaneous. It counts as ADME, organism-based. Particulars: in vivo.
Series [14] deals with Streptococcus pneumoniae. Put plainly: Antibacterial activity against penicillin-resistant Streptococcus pneumoniae P-54988. It is filed as functional. The essentials: (§4)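 Tube dilution in Mueller-Hinton infusion broth with 5% sterile horse serum, using twofold antibiotic dilutions. Tubes were incubated 18 h at 37°C in 10% CO2-air. MIC was the lowest concentration with no turbidity visible to the naked eye.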

Series [15] has as its system Mus musculus. Put plainly: T>MIC in leukopenic mouse with renal failure at 15 mg/kg, sc. It counts as ADME, organism-based. Set-up: dose 15 mg/kg, route subcutaneous. Particulars: in vivo.
In series [16] the test system is Streptococcus pneumoniae. Put plainly: Antibacterial activity against penicillin-resistant Streptococcus pneumoniae P-15986. It counts as functional. The essentials:
as §4

Series [17] concerns Mus musculus. Put plainly: Effect on survival of Swiss mouse infected with penicillin-resistant Streptococcus pneumoniae P-12698 at 15 mg/kg, sc. It is filed as functional. Particulars: route subcutaneous. The gist of the method: as §3
Series [18] is described as follows: AUC in leukopenic mouse with renal failure at 15 mg/kg, sc. It counts as ADME, organism-based. Conditions: plasma. Set-up: dose 15 mg/kg, route subcutaneous. The gist of the method:
as §1

The nature of series [19]: AUC in leukopenic mouse with renal failure at 7 mg/kg, sc. It counts as ADME, organism-based. Set-up: dose 7 mg/kg, route subcutaneous. Particulars: plasma. The essentials: as §1
The nature of series [20]: Half life in human at 1 g, po. It counts as ADME, organism-based. Conditions: in vivo.
Series [21] in a line: Half life in leukopenic mouse with renal failure at 25 mg/kg, sc. It is filed as ADME, organism-based. Set-up: dose 25 mg/kg, route subcutaneous. Particulars: in vivo. The essentials: as §2
Series [22] has as its system Streptococcus pneumoniae. Put plainly: Antibacterial activity against penicillin-resistant Streptococcus pneumoniae P-12698. It is filed as functional. The essentials:
as §4

Series [23] in a line: Cmax in human at 1 g, po after 0.5 hrs. It counts as ADME, organism-based. On the set-up: dose 1 g, route oral. Particulars: in vivo.
The test system of series [24] is Mus musculus. The experiment in a line: Effect on survival of Swiss mouse infected with penicillin-resistant Streptococcus pneumoniae P-12698 at 25 mg/kg, sc. It is filed as functional. Conditions: route subcutaneous. The gist of the method:
as §3

One may read the MIC as the least concentration at which growth counts as inhibited. Broadly, the AUC is the area under the concentration-time curve, a measure of exposure. A high value points to more exposure. The Cmax is the peak of the concentration-time curve. Broadly, the half-life is how long it takes for the measured level to halve. A higher half-life goes with slow decline. `CC1(C)S[C@@H]2[C@H](NC(=O)[C@H](N)c3ccc(O)cc3)C(=O)N2[C@H]1C(=O)O` [AMOXICILLIN]: the MIC in [1] was determined as 0.03 mg/L (≈ 0.0821 µM); in series [14], 2 mg/L (≈ 5.47 µM); in series [16], 4 mg/L (≈ 10.9 µM); in series [22], 2 mg/L (≈ 5.47 µM). In addition, the AUC in series [2] was 227 µg·h/mL; in series [6] it was 68 µg·h/mL; in [18], 80 µg·h/mL; in series [19], 46 µg·h/mL. Moreover, the Cmax in [3] worked out at 13 µg/mL; in [7], 28 µg/mL; in series [12], 85 µg/mL; in series [23] it was 19 µg/mL. The “T>MIC” value is 8 h in series [4], 4 h in series [13] and 4 h in series [15]. For the same molecule, the half-life in series [5] is 1.6 h; in series [9], 1.6 h; in series [20], 1.5 h; in [21], 1.7 h. Besides, the survival at 15 mg/kg in series [8] was 81%; in series [10] it was 82%; in [11], 83%; in [17], 50%. Moreover, in series [24], the survival at 25 mg/kg amounted to 57%.
